Source: ChEMBL document CHEMBL1212775, “A novel class of meso-tetrakis-porphyrin derivatives exhibits potent activities against hepatitis C virus genotype 1b replicons in vitro” (Antimicrob Agents Chemother, 2010)

Legend:
[1] = tested on: CCRF-CEM; assay: Mitochondrial DNA toxicity in human CEM cells; type: cell-based
In short: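 CEM cell lysates slot-blotted and hybridized with an mtDNA-specific probe, then reprobed with an Alu probe as internal control. Bands quantified by autoradiography and densitometry.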

[2] = tested on: Hepatitis C virus; assay: Antiviral activity against Hepatitis C virus genotype 1b Con1 infected in human Huh-luc/neo-ET replicon cells assessed as reduction of replicon luciferase signal after 72 hrs by luciferase reporter assay in presence of 5% fetal bovine serum; type: functional, organism-based, Hepacivirus hominis
In short: (§1)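 Huh-luc/neo-ET cells without G418, incubated with serially diluted compounds in medium containing 5%, 10%, 20% or 40% (vol/vol) FBS. Firefly luciferase read after 72 h. EC50 from dose-effect curves. The 0% value is a theoretical EC50 extrapolated from the plot of EC50 versus serum level. Means ± SD of three independent experiments.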

[3] = tested on: Hepatitis C virus; assay: Antiviral activity against Hepatitis C virus genotype 1b Con1 infected in human Huh-luc/neo-ET replicon cells assessed as reduction of replicon luciferase signal after 72 hrs by luciferase reporter assay in presence of 10% fetal bovine serum; type: functional, organism-based, Hepacivirus hominis; in short: as §1
[4] = tested on: Hepatitis C virus; assay: Antiviral activity against Hepatitis C virus genotype 1b Con1 infected in human Huh-luc/neo-ET replicon cells assessed as reduction of replicon luciferase signal after 72 hrs by luciferase reporter assay in presence of 20% fetal bovine serum; type: functional, organism-based, Hepacivirus hominis; in short: as §1
[5] = tested on: Human immunodeficiency virus 1; assay: Antiviral activity against Human immunodeficiency virus 1 3B virus infected in human MT2 cells assessed as inhibition of virus-induced cytopathic effect by colorimetry; type: functional, organism-based
In short: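 MT-2 cells, 1 × 10^3 per well in triplicate, infected with HIV-1 IIIB at 0.1 TCID50/cell and cultured with compounds. Viral CPE quantified by MTT colorimetry after 5 days to estimate EC50.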

[6] = tested on: Hepatitis C virus; assay: Antiviral activity against Hepatitis C virus genotype 1b Con1 infected in human Huh-luc/neo-ET replicon cells assessed as reduction of replicon luciferase signal after 72 hrs by luciferase reporter assay in presence of 0% fetal bovine serum; type: functional, organism-based, Hepacivirus hominis; in short: as §1
[7] = Cytotoxicity against human Huh-7 cells by luminescence based cell viability assay
[8] = tested on: Hepatitis C virus; assay: Antiviral activity against Hepatitis C virus genotype 2a JFH1 infected in human YSGR-JFH replicon cells assessed as inhibition of virus RNA level after 72 hrs by quantitative RT-PCR; type: functional, organism-based, Hepacivirus hominis; conditions: subtype 2a JFH1, 72 h
In short: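 YSGR-JFH genotype 2a subgenomic replicon cells (maintained with 400 μg/ml G418), 1 × 10^5 per well, incubated with DMSO, serially varied compound, or IFN-α-2a for 72 h. HCV RNA by qRT-PCR normalized to β-actin, as percent of mock-treated control. Mean ± SD of three independent experiments.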

[9] = tested on: Hepatitis C virus; assay: Antiviral activity against Hepatitis C virus genotype 1b Con1 infected in human Huh-luc/neo-ET replicon cells assessed as reduction of replicon luciferase signal after 72 hrs by luciferase reporter assay in presence of 40% fetal bovine serum; type: functional, organism-based, Hepacivirus hominis; in short: as §1
[10] = tested on: Hepatitis C virus; assay: Antiviral activity against Hepatitis C virus genotype 1b Con1 infected in human Huh-luc/neo-ET replicon cells assessed as reduction of replicon luciferase signal after 72 hrs by luciferase reporter assay; type: functional, organism-based, Hepacivirus hominis
In short: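 Replicon cells grown without G418, seeded at 5 × 10^3 per well, treated next day in duplicate with serial dilutions (DMSO control) at 37°C for 72 h. After a PBS wash, cells lysed in ice-cold passive lysis reagent and firefly luciferase RLU read as percent of compound-free control. EC50 by nonlinear regression of the dose-effect curve.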

[11] = biological target: Cytochrome c (Homo sapiens, UniProt P99999); assay: Binding affinity to Cytochrome C
[12] = tested on: Hepatitis B virus; assay: Antiviral activity against Hepatitis B virus infected in human 2.2.15 cells assessed as reduction of […] after 72 hrs by southern DNA hybridization method; type: functional, organism-based; conditions: HepG2 2.2.15, 72 h
[13] = tested on: MT2; assay: Cytotoxicity against human MT2 cells after 5 days by colorimetry; type: cell-based; conditions: MT2, 120 h
In short: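 Uninfected MT-2 cells coincubated with compounds for 5 days. Cytotoxicity by colorimetric quantitation.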

[14] = Cytotoxicity against human HuH7 cells by luminescence based cell viability assay; design: species or system Huh-7
In short: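 Exponentially growing Huh-7 cells seeded at 1 × 10^4 per well and incubated with compounds for 3 days. Viability read by CellTiter-Glo luminescence, used for dark compounds that interfere with methylene blue absorbance at 595 nm. CC50 derived.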

Chain of Cytochrome c (P99999 whole entry): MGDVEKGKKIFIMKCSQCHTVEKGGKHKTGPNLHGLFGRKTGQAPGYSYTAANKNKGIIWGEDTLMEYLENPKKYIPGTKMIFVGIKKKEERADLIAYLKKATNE

Row | SMILES | IC50 [1] [µM] | EC50 [2] [µM] | EC50 [3] [µM] | EC50 [4] [µM] | EC50 [5] [µM] | EC50 [6] [µM] | CC50 [7] [µM] | EC50 [8] [µM] | EC50 [9] [µM] | EC50 [10] [µM] | Kd [11] [µM] | EC50 [12] [µM] | CC50 [13] [µM] | CC50 [14] [µM]
1 | O=C(O)c1ccc(-c2c3nc(c(-c4ccc(C(=O)O)cc4)c4ccc([nH]4)c(-c4ccc(C(=O)O)cc4)c4ccc([nH]4)c(-c4ccc(C(=O)O)cc4)c4nc2C=C4)C=C3)cc1 | > 50 | 0.124 | 0.243 | 0.513 | > 25 | 0.0482 | > 50 | 1.9 | 0.948 | 0.243 | 0.95 | > 10 | > 25 | > 50
2 | O=C(O)CNC(=O)c1cc(C(=O)NCC(=O)O)cc(-c2ccc(-c3c4nc(c(-c5ccc(-c6cc(C(=O)NCC(=O)O)cc(C(=O)NCC(=O)O)c6)cc5)c5ccc([nH]5)c(-c5ccc(-c6cc(C(=O)NCC(=O)O)cc(C(=O)NCC(=O)O)c6)cc5)c5nc(c(-c6ccc(-c7cc(C(=O)NCC(=O)O)cc(C(=O)NCC(=O)O)c7)cc6)c6ccc3[nH]6)C=C5)C=C4)cc2)c1 | 12.5 | – | – | – | 1.05 | – | > 50 | – | – | > 12.5 | – | > 10 | 15 | 12.5
3 | O=C(O)CNC(=O)c1ccc(-c2ccc(-c3c4nc(c(-c5ccc(-c6ccc(C(=O)NCC(=O)O)cc6)cc5)c5ccc([nH]5)c(-c5ccc(-c6ccc(C(=O)NCC(=O)O)cc6)cc5)c5nc(c(-c6ccc(-c7ccc(C(=O)NCC(=O)O)cc7)cc6)c6ccc3[nH]6)C=C5)C=C4)cc2)cc1 | > 50 | – | – | – | 1.5 | – | > 50 | – | – | 0.148 | – | > 20 | 13 | > 50
4 | O=C(O)c1ccc(-c2ccc(-c3c4nc(c(-c5ccc(-c6ccc(C(=O)O)cc6)cc5)c5ccc([nH]5)c(-c5ccc(-c6ccc(C(=O)O)cc6)cc5)c5ccc([nH]5)c(-c5ccc(-c6ccc(C(=O)O)cc6)cc5)c5nc3C=C5)C=C4)cc2)cc1 | 6 | 0.633 | 0.877 | 1.21 | > 25 | 0.38 | 18.6 | – | 1.48 | 0.877 | 17 | > 10 | 25 | 32.2
5 | COC(=O)[C@H](CC(=O)O)NC(=O)c1cc(C(=O)N[C@@H](CC(=O)O)C(=O)OC)cc(-c2ccc(-c3c4nc(c(-c5ccc(-c6cc(C(=O)N[C@@H](CC(=O)O)C(=O)OC)cc(C(=O)N[C@@H](CC(=O)O)C(=O)OC)c6)cc5)c5ccc([nH]5)c(-c5ccc(-c6cc(C(=O)N[C@@H](CC(=O)O)C(=O)OC)cc(C(=O)N[C@@H](CC(=O)O)C(=O)OC)c6)cc5)c5nc(c(-c6ccc(-c7cc(C(=O)N[C@@H](CC(=O)O)C(=O)OC)cc(C(=O)N[C@@H](CC(=O)O)C(=O)OC)c7)cc6)c6ccc3[nH]6)C=C5)C=C4)cc2)c1 | 10 | – | – | – | 4.1 | – | – | – | – | 2.5 | 1.7 | > 10 | > 25 | 12.5
6 | O=C(O)c1cc(C(=O)O)cc(-c2c3nc(c(-c4cc(C(=O)O)cc(C(=O)O)c4)c4ccc([nH]4)c(-c4cc(C(=O)O)cc(C(=O)O)c4)c4nc(c(-c5cc(C(=O)O)cc(C(=O)O)c5)c5ccc2[nH]5)C=C4)C=C3)c1 | 25 | – | – | – | > 100 | – | > 50 | – | – | 13.6 | – | – | > 50 | > 50
7 | O=C(O)c1cccc(-c2ccc(-c3c4nc(c(-c5ccc(-c6cccc(C(=O)O)c6)cc5)c5ccc([nH]5)c(-c5ccc(-c6cccc(C(=O)O)c6)cc5)c5nc(c(-c6ccc(-c7cccc(C(=O)O)c7)cc6)c6ccc3[nH]6)C=C5)C=C4)cc2)c1 | 22 | – | – | – | > 25 | – | 42.3 | – | – | 0.764 | – | > 20 | > 25 | 13
8 | O=C(O)CNC(=O)c1ccc(-c2c3nc(c(-c4ccc(C(=O)NCC(=O)O)cc4)c4ccc([nH]4)c(-c4ccc(C(=O)NCC(=O)O)cc4)c4nc(c(-c5ccc(C(=O)NCC(=O)O)cc5)c5ccc2[nH]5)C=C4)C=C3)cc1 | 15 | – | – | – | > 25 | – | 27 | – | – | 1.8 | – | > 10 | 3.2 | > 50
